From ChEMBL document CHEMBL1156209, “Hybrid ortho/allosteric ligands for the adenosine A(1) receptor” (J Med Chem, 2010)
pEC50, pKi: −log10 of the molar value.

What was measured:
Adenosine receptor A1 [1] = target: T1, Adenosine receptor A1 (Homo sapiens, UniProt P30542); experiment: Displacement of […] from human adenosine A1 receptor expressed in CHO cells by scintillation counting; type: cell-based; settings: for pKi: read-out: Ki; for Ki: read-out: pKi (converted)
T1 sequence (P30542 whole entry): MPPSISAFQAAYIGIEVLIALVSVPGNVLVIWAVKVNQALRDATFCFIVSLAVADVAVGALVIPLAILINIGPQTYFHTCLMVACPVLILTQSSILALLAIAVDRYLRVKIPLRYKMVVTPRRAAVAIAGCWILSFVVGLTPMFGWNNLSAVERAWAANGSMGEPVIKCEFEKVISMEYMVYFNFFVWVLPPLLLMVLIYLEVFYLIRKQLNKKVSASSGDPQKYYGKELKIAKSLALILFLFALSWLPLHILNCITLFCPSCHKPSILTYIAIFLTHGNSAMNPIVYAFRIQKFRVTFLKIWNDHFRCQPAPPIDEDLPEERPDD
Method in brief: (§1)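 Equilibrium competition in 50 mM Tris HCl pH 7.4 with 0.8 IU/mL adenosine deaminase and 1.6 nM [3H]DPCPX. Increasing ligand concentrations ± 10 μM PD81,723. CHO-hA1 membranes (10 μg protein) incubated 1 h at 25 °C. GF/B filtration, scintillation counting. Nonspecific binding defined with 10 μM CPA. High- and low-affinity Ki taken from biphasic curves.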

[2] = target: T2, Adenosine receptor A1 (Homo sapiens) (UniProt P30542); experiment: Displacement of […] from human adenosine A1 receptor expressed in CHO cells by scintillation counting relative to control; type: cell-based; parameters: concentration or dose not given beside the values; method in brief: as §1
T2 sequence (whole entry): T1 sequence (P30542 whole entry)

Adenosine receptor A1 [3] = target: T1, Adenosine receptor A1; experiment: Displacement of […] from human adenosine A1 receptor expressed in CHO cells by scintillation counting in presence of 10 uM allosteric modulator PD-81723; type: cell-based; settings: for pKi: read-out: Ki; for Ki: read-out: pKi (converted); method in brief: as §1
[4] = target: T2, Adenosine receptor A1 (Homo sapiens); experiment: Displacement of [3H]CCPA from human adenosine A1 receptor expressed in CHO cells by scintillation counting relative to control; type: cell-based
Method in brief: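 Filtration and scintillation counting. Nonspecific binding defined with 10 μM CPA. pKi and maximal displacement given as percent of specific binding. pKi compared by one-way ANOVA with Bonferroni test.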

Adenosine receptor A1 [5] = target: T1, Adenosine receptor A1; experiment: Enhancement of [3H]CCPA binding to human adenosine A1 receptor expressed in CHO cells by scintillation counting
Adenosine receptor A1 [6] = target: T1, Adenosine receptor A1; experiment: Agonist activity at human adenosine A1 receptor expressed in CHO cells assessed as stimulation of ERK1/2 phosphorylation in presence of 10 uM allosteric modulator PD-81723; type: functional, cell-based; settings: for pEC50: read-out: EC50
Method in brief: (§2)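 Intact CHO-hA1 cells seeded at 40 000/well. After 6 h, washed and serum-starved in DMEM for 14 h. Pretreated 30 min with 0.8 IU/mL adenosine deaminase, then stimulated 5 min with compound ± 10 μM PD81,723. Lysed; phospho-ERK1/2 read by AlphaScreen SureFire after ≥3 h dark incubation at room temperature. Emax given as percent of the reference agonist. Mean ± SEM of ≥3 experiments. Fold shift in pEC50 versus control.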

[7] = target: T2, Adenosine receptor A1 (Homo sapiens); experiment: Agonist activity at human adenosine A1 receptor expressed in CHO cells assessed as [35S]GTPgammaS binding by scintillation counting in presence of 10 uM allosteric modulator PD-81723 relative to control; type: functional, cell-based
Method in brief: (§3)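 CHO-hA1 membranes (5 μg protein) preincubated 30 min at 25 °C in 50 mM Tris, 100 mM NaCl, 10 mM MgCl, pH 7.4 with 3 μM GDP and a concentration range of agonist, with or without 10 μM PD81,723. 0.3 nM (final) [35S]GTPγS then added for 45 min at 25 °C. Filtration, washing, scintillation counting. Emax given as percent of maximal stimulation by the reference agonist. Control and PD81,723 pEC50 compared to give fold shift.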

Adenosine receptor A1 [8] = target: T1, Adenosine receptor A1; experiment: Agonist activity at human adenosine A1 receptor expressed in CHO cells assessed as [35S]GTPgammaS binding by scintillation counting in presence of 10 uM allosteric modulator PD-81723; type: functional, cell-based; settings: for pEC50: read-out: EC50; for EC50: read-out: pEC50 (converted); method in brief: as §3
[9] = target: T2, Adenosine receptor A1 (Homo sapiens); experiment: Agonist activity at human adenosine A1 receptor expressed in CHO cells assessed as stimulation of ERK1/2 phosphorylation in presence of 10 uM allosteric modulator PD-81723 relative to control; type: functional, cell-based; method in brief: as §2
[10] = target: T2, Adenosine receptor A1 (Homo sapiens); experiment: Agonist activity at human adenosine A1 receptor expressed in CHO cells assessed as [35S]GTPgammaS binding by scintillation counting relative to control; type: functional, cell-based; method in brief: as §3
Adenosine receptor A1 [11] = target: T1, Adenosine receptor A1; experiment: Displacement of […] from human adenosine A1 receptor expressed in CHO cells at high affinity site by scintillation counting; type: cell-based; method in brief: as §1
Adenosine receptor A1 [12] = target: T1, Adenosine receptor A1; experiment: Agonist activity at human adenosine A1 receptor expressed in CHO cells assessed as stimulation of ERK1/2 phosphorylation; type: functional, cell-based; settings: for pEC50: read-out: EC50; for EC50: read-out: pEC50 (converted); method in brief: as §2
[13] = target: T2, Adenosine receptor A1 (Homo sapiens); experiment: Agonist activity at human adenosine A1 receptor expressed in CHO cells assessed as stimulation of ERK1/2 phosphorylation relative to control; type: functional, cell-based; method in brief: as §2
Adenosine receptor A1 [14] = target: T1, Adenosine receptor A1; experiment: Agonist activity at human adenosine A1 receptor expressed in CHO cells assessed as [35S]GTPgammaS binding by scintillation counting; type: functional, cell-based; settings: for pEC50: read-out: EC50; for EC50: read-out: pEC50 (converted); method in brief: as §3
Adenosine receptor A1 [15] = target: T1, Adenosine receptor A1; experiment: Displacement of […] from human adenosine A1 receptor expressed in CHO cells at low affinity site by scintillation counting; type: cell-based; method in brief: as §1
[16] = target: T2, Adenosine receptor A1 (Homo sapiens); experiment: Selectivity ratio of EC50 for human adenosine A1 receptor-mediated ERK1/2 phosphorylation to EC50 for human adenosine A1 receptor-mediated ERK1/2 phosphorylation in presence of 10 uM allosteric modulator PD-81723 assessed as; method in brief: as §2
[17] = target: T2, Adenosine receptor A1 (Homo sapiens); experiment: Selectivity ratio of EC50 for human adenosine A1 receptor to EC50 for human adenosine A1 receptor in presence of 10 uM allosteric modulator PD-81723; method in brief: as §3

| Compound | pKi (Adenosine receptor A1 [1]) | Activity [2] | pKi (Adenosine receptor A1 [3]) | Ki (Adenosine receptor A1 [1]) | Ki (Adenosine receptor A1 [3]) | Emax [4] | other results |
| --- | --- | --- | --- | --- | --- | --- | --- |
| Nc1sc2c(c1C(=O)c1ccc(Cl)c(Cl)c1)CCN(CCCCCCCCCCOc1ccc(Nc3ncnc4c3ncn4[C@@H]3O[C@H](CO)[C@@H](O)[C@H]3O)cc1)C2 | 5.83 | 55% | 5.87 | 1.26 µM | 1.29 µM | – | – |
| Nc1sc2c(c1C(=O)c1ccc(Cl)c(Cl)c1)CCN(CCCOc1ccc([N+](=O)[O-])cc1)C2 | – | – | – | – | – | 204% | pEC50 (Adenosine receptor A1 [5]): 5.43 |
| COc1ccc(Nc2ncnc3c2ncn3[C@@H]2O[C@H](CO)[C@@H](O)[C@H]2O)cc1 | 6.07 | 100% | 6.71 | 0.832 µM | 0.191 µM | 100% | pEC50 (Adenosine receptor A1 [6]): 8.30; Emax [7]: 91%; pEC50 (Adenosine receptor A1 [8]): 7.54; EC50 (Adenosine receptor A1 [8]): 0.0302 µM; Emax [9]: 131%; Emax [10]: 100%; pKi (Adenosine receptor A1 [11]; read-out: Ki): 7.15; Ki (Adenosine receptor A1 [11]; read-out: pKi (converted)): 0.0427 µM; pEC50 (Adenosine receptor A1 [12]): 7.66; EC50 (Adenosine receptor A1 [12]): 0.0209 µM; Emax [13]: 100%; pEC50 (Adenosine receptor A1 [14]): 6.85; EC50 (Adenosine receptor A1 [14]): 0.123 µM; pKi (Adenosine receptor A1 [15]; read-out: Ki): 5.70; Ki (Adenosine receptor A1 [15]; read-out: pKi (converted)): 1.86 µM; Ratio EC50 [16]: 4.4; Ratio EC50 [17]: 4.9 |
| Nc1sc2c(c1C(=O)c1ccc(Cl)c(Cl)c1)CCN(CCOc1ccc(Nc3ncnc4c3ncn4[C@@H]3O[C@H](CO)[C@@H](O)[C@H]3O)cc1)C2 | 6.12 | 100% | 6.33 | 0.741 µM | – | – | – |
| Cc1sc(N)c(C(=O)c2cccc(C(F)(F)F)c2)c1C | – | – | – | – | – | 140% | – |
| Nc1sc2c(c1C(=O)c1ccc(Cl)c(Cl)c1)CCN(CCCCCCCCOc1ccc(Nc3ncnc4c3ncn4[C@@H]3O[C@H](CO)[C@@H](O)[C@H]3O)cc1)C2 | 6.08 | 65% | 6.23 | 0.776 µM | 0.457 µM | – | – |
| Nc1sc2c(c1C(=O)c1ccc(Cl)c(Cl)c1)CCN(CCOc1ccc([N+](=O)[O-])cc1)C2 | – | – | – | – | – | 250% | pEC50 (Adenosine receptor A1 [5]): 5.07 |
| Nc1sc2c(c1C(=O)c1ccc(Cl)c(Cl)c1)CCN(CCCCCOc1ccc([N+](=O)[O-])cc1)C2 | – | – | – | – | – | 185% | pEC50 (Adenosine receptor A1 [5]): 5.28 |
| Nc1sc2c(c1C(=O)c1ccc(Cl)c(Cl)c1)CCN(CCCCCCCCCOc1ccc(Nc3ncnc4c3ncn4[C@@H]3O[C@H](CO)[C@@H](O)[C@H]3O)cc1)C2 | 6.17 | 83% | 6.19 | 0.661 µM | – | 79% | pEC50 (Adenosine receptor A1 [6]): 6.09; EC50 (Adenosine receptor A1 [6]; read-out: pEC50 (converted)): 0.692 µM; Emax [7]: 105%; pEC50 (Adenosine receptor A1 [8]): 6.74; EC50 (Adenosine receptor A1 [8]): 0.178 µM; Emax [9]: 122%; Emax [10]: 110%; pEC50 (Adenosine receptor A1 [12]): 5.97; EC50 (Adenosine receptor A1 [12]): 0.955 µM; Emax [13]: 123%; pEC50 (Adenosine receptor A1 [14]): 6.41; Ratio EC50 [16]: 1.3; Ratio EC50 [17]: 2.2 |

Second part, led by results:

| pKi (Adenosine receptor A1 [1]) | Activity [2] | pKi (Adenosine receptor A1 [3]) | Ki (Adenosine receptor A1 [1]) | Ki (Adenosine receptor A1 [3]) | Emax [4] | Compound | other results |
| --- | --- | --- | --- | --- | --- | --- | --- |
| 6.21 | 100% | 6.50 | – | – | – | Nc1sc2c(c1C(=O)c1ccc(Cl)c(Cl)c1)CCN(CCCCOc1ccc(Nc3ncnc4c3ncn4[C@@H]3O[C@H](CO)[C@@H](O)[C@H]3O)cc1)C2 | – |
| 6.36 | 100% | 6.57 | 0.417 µM | 0.245 µM | – | Nc1sc2c(c1C(=O)c1ccc(Cl)c(Cl)c1)CCN(CCCOc1ccc(Nc3ncnc4c3ncn4[C@@H]3O[C@H](CO)[C@@H](O)[C@H]3O)cc1)C2 | – |
| 6.38 | 103% | 6.54 | 0.479 µM | 0.275 µM | – | Nc1sc2c(c1C(=O)c1ccc(Cl)c(Cl)c1)CCN(CCCCCCOc1ccc(Nc3ncnc4c3ncn4[C@@H]3O[C@H](CO)[C@@H](O)[C@H]3O)cc1)C2 | – |
| 6.35 | 91% | 6.46 | – | – | – | Nc1sc2c(c1C(=O)c1ccc(Cl)c(Cl)c1)CCN(CCCCCCCOc1ccc(Nc3ncnc4c3ncn4[C@@H]3O[C@H](CO)[C@@H](O)[C@H]3O)cc1)C2 | – |
| 6.66 | 100% | 6.94 | 0.214 µM | 0.11 µM | 97% | Nc1sc2c(c1C(=O)c1ccc(Cl)c(Cl)c1)CCN(CCCCCOc1ccc(Nc3ncnc4c3ncn4[C@@H]3O[C@H](CO)[C@@H](O)[C@H]3O)cc1)C2 | pEC50 (Adenosine receptor A1 [6]): 7.05; Emax [7]: 97%; pEC50 (Adenosine receptor A1 [8]): 7.28; Emax [9]: 131%; Emax [10]: 110%; pEC50 (Adenosine receptor A1 [12]): 6.81; EC50 (Adenosine receptor A1 [12]): 0.151 µM; Emax [13]: 114%; pEC50 (Adenosine receptor A1 [14]): 6.56; EC50 (Adenosine receptor A1 [14]): 0.269 µM; Ratio EC50 [16]: 1.8; Ratio EC50 [17]: 5.2 |
